According to ChEMBL document CHEMBL4004815, “(-)-Neocaryachine, an Antiproliferative Pavine Alkaloid from Cryptocarya laevigata, Induces DNA Double-Strand Breaks” (J Nat Prod, 2017):
Active and inactive are the calls of the source. The calls are words filed in the database; no cut-off is given here.

What was measured:
[1] = Antiproliferative activity against human KBVIN cells after 72 hrs by SRB assay; format: functional, cell-based
In short: (§1)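 Cells seeded at 4000−12 000 per well, density set by the line's doubling time. Compounds were added in DMSO, at most 0.1% v/v. After 72 h exposure, attached cells were fixed with 10% TCA, stained with 0.04% SRB, and the dye was solubilised in 10 mM Tris base. Absorbance read at 515 nm. IC50 is 50% reduction relative to untreated cells, averaged over at least three independent experiments in duplicate. KB-VIN was maintained in 100 nM VIN.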

Homo sapiens [2] = organism: Homo sapiens; test: Induction of morphological changes of microtubule in human KBVIN cells at 20 uM after 24 hrs by DAPI staining-based confocal fluorescence microscopic method; format: cell-based
In short: (§2)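 KB-VIN cells on chamber slides were dosed 24 h after seeding and treated for 24 h, with 0.1% DMSO as control. Cells were fixed in ice-cold 4% paraformaldehyde/PBS and permeabilised with 0.5% Triton X-100. Staining used mouse anti-α-tubulin with FITC secondary, rabbit anti-γ-H2AX with Alexa Fluor 546 secondary, and DAPI for nuclei. Stacked confocal images were examined.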

A549 = test: Antiproliferative activity against human A549 cells after 72 hrs by SRB assay; format: functional, cell-based; conditions: A549, 72 h
In short: (§3)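 Cells seeded at 4000−12 000 per well, density set by the line's doubling time. Compounds were added in DMSO, at most 0.1% v/v. After 72 h exposure, attached cells were fixed with 10% TCA, stained with 0.04% SRB, and the dye was solubilised in 10 mM Tris base. KB-VIN was maintained in 100 nM VIN.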

MCF7 = test: Antiproliferative activity against human MCF7 cells after 72 hrs by SRB assay; format: functional, cell-based; conditions: MCF7, 72 h; in short: as §1
MDA-MB-231 = test: Antiproliferative activity against human MDA-MB-231 cells after 72 hrs by SRB assay; format: functional, cell-based; conditions: MDA-MB-231, 72 h; in short: as §3
KBVIN [3] = test: Cell cycle arrest in human KBVIN cells assessed as increase in cell levels at sub G1 phase at 20 uM after 48 hrs by propidium iodide staining-based flow cytometric method; format: functional
In short: (§4)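 KB-VIN cells were seeded 24 h before dosing, then exposed for 24 or 48 h, with 0.1% DMSO as the vehicle control. DNA content was stained with propidium iodide and cell-cycle distribution (sub-G1, S, G2/M) analysed by flow cytometry. Experiments were repeated at least three times.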

Homo sapiens [4] = organism: Homo sapiens; test: Induction of DNA double strand breaks in human KBVIN cells assessed as increase in gamma-H2AX positive nuclei at 20 uM after 24 hrs by DAPI staining-based confocal fluorescence microscopic method; format: cell-based; in short: as §2
KB = test: Antiproliferative activity against human KB cells after 72 hrs by SRB assay; format: functional, cell-based; in short: as §3
KBVIN [5] = test: Cell cycle arrest in human KBVIN cells assessed as accumulation at S phase at 20 uM after 24 to 48 hrs by propidium iodide staining-based flow cytometric method; format: functional; in short: as §4
Homo sapiens [6] = organism: Homo sapiens; test: Induction of morphological changes of microtubule in human KBVIN cells at 3 uM after 24 hrs by DAPI staining-based confocal fluorescence microscopic method; format: cell-based
In short: (§5)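 KB-VIN cells on chamber slides 24 h, then compound (0.3 and 3.0 µM) or 0.1% DMSO for 24 h. Fixed in ice-cold 4% paraformaldehyde/PBS, permeabilised with 0.5% Triton X-100. Stained with mouse anti-α-tubulin (FITC secondary), rabbit anti-γ-H2AX (Alexa Fluor 546 secondary) and DAPI. Imaged by confocal microscopy as stacked images.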

Homo sapiens [7] = organism: Homo sapiens; test: Induction of DNA double strand breaks in human KBVIN cells assessed as increase in gamma-H2AX positive nuclei after 24 hrs by DAPI staining-based confocal fluorescence microscopic method; format: cell-based; in short: as §5
KBVIN [8] = test: Cell cycle arrest in human KBVIN cells at 0.3 uM after 24 hrs by propidium iodide staining-based flow cytometric method; format: functional
In short: (§6)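 KB-VIN (P-gp-overexpressing MDR KB subline, maintained with 100 nM vincristine) seeded 24 h before treatment. Compound exposure 24 or 48 h, vehicle 0.1% DMSO; 5-FU and CA-4 (10 nM, 24 h) served as S and G2/M arrest controls. DNA content read by propidium iodide staining and flow cytometry. Experiments repeated at least three times.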

KBVIN [9] = test: Induction of apoptosis in human KBVIN cells assessed as nuclear fragmentation at 0.3 to 3 uM after 24 hrs by DAPI staining-based confocal fluorescence microscopic method; format: functional, cell-based; in short: as §5
KBVIN [10] = test: Cell cycle arrest in human KBVIN cells assessed as accumulation at sub-G1 phase at 0.3 uM after 48 hrs by propidium iodide staining-based flow cytometric method; format: functional; in short: as §6
KBVIN [11] = test: Cell cycle arrest in human KBVIN cells assessed as accumulation at S phase at 3 to 10 uM after 24 to 48 hrs by propidium iodide staining-based flow cytometric method; format: functional; in short: as §6

Row | SMILES | IC50 [1] | Activity (Homo sapiens [2]) | IC50 (A549) | IC50 (MCF7) | IC50 (MDA-MB-231) | Activity (KBVIN [3]) | Activity (Homo sapiens [4]) | IC50 (KB) | Activity (KBVIN [5]) | Activity (Homo sapiens [6]) | Activity (Homo sapiens [7]) | Activity (KBVIN [8]) | Activity (KBVIN [9]) | Activity (KBVIN [10]) | Activity (KBVIN [11])
1 | CN1[C@H]2Cc3cc4c(cc3[C@@H]1Cc1cc3c(cc12)OCO3)OCO4 [ESCHOLTZINE] | 19.8 µM | inactive | 8.71 µM | 26.6 µM | 26.1 µM | Active | inactive | 17 µM | inactive |  |  |  |  |  | 
2 | CC(=O)O[C@H]1C(=O)[C@@]2(C)[C@H]([C@H](OC(=O)c3ccccc3)[C@]3(O)C[C@H](OC(=O)[C@H](O)[C@@H](NC(=O)c4ccccc4)c4ccccc4)C(C)=C1C3(C)C)[C@]1(OC(C)=O)CO[C@@H]1C[C@@H]2O [PACLITAXEL] | 1.93 µM |  |  | 0.0104 µM |  |  |  |  |  |  |  |  |  |  | 
3 | COc1cc2c(cc1O)C[C@H]1c3cc4c(cc3C[C@@H]2N1C)OCO4 | 5.91 µM |  | 3.98 µM | 7.42 µM | 5.71 µM |  |  | 5.49 µM |  |  |  |  |  |  | 
4 | COc1ccc2c(c1O)[C@@H]1Cc3cc4c(cc3[C@H](C2)N1C)OCO4 | 0.241 µM |  | 0.064 µM | 0.413 µM | 0.264 µM |  |  | 0.228 µM |  | Active | Dose-dependent effect | inactive | Active | Active | Active
5 | C[N+]1([O-])[C@H]2Cc3cc4c(cc3[C@@H]1Cc1cc3c(cc12)OCO3)OCO4 (some centres not stated) | > 40 µM |  | 29.3 µM | > 40 µM | 41 µM |  |  | 35.5 µM |  |  |  |  |  |  | 
6 | COc1cc2c(cc1O)[C@@H]1Cc3cc(OC)c(OC)cc3[C@H](C2)N1C | > 40 µM |  | > 40 µM | > 40 µM | > 40 µM |  |  | > 40 µM |  |  |  |  |  |  | 
